This is a sample that favours compounds with a hit; in the whole collection about 4.9% have one here.
STAT1 activator = STAT1 signaling activators, primary screen, cell-based, HTS, luciferase reporter. NIH 3T3 STAT1-luciferase reporter, IFN-gamma, luminescence; 100% = IFN-gamma alone, no compound. activation (% of control), % at 5.5 µM. actives 2.6% (n = 200,000);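 active means activation above the screen-wide mean activation plus 3 SD, cut at about 130% in these data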;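 further: raw ratio to IFN-gamma control signal so 100% means no change and 0% no light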
STAT3 activator = IL-6 driven STAT3 reporter potentiators, primary screen, U3A cells, luciferase, luminescence, MLSCN library; IL-6 STAT3-luciferase reporter; 100% = signal with IL-6 EC80 alone; activation (% of control), % at 5.6 µM; AID 871, 2007; actives 0.91% (n = 190,000);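 active means activation above the screen-wide mean of compound activation plus 3 SD, cut at about 130% in these data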;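 further: 0% = background luminescence of wells with medium and substrate only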
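Test system: human U3A cells carrying STAT3-luciferase construct; control set: IL-6-only wells as 100% reference; timing: compound pre-incubation 1 h before IL-6, then 6 h stimulation at 37 °C; also added: IL-6 stimulus at 33 ng/mL final; evaluation: % activation versus median of IL-6-stimulated wells; detection: reporter luminescence signal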
NF-kB expr up = activators of NF-kB expression in neurons, primary screen, cell-based, HTS; fold change at 12.5 µM; human neuronal cells, NF-kB reporter expression; active compounds read high; AID 1239, 2008; actives 1.6% (n = 190,000); in the data active means fold change above about 3.3
STAT1 blocker = STAT1 signaling inhibitors, primary screen, cell-based, HTS, luciferase reporter. NIH 3T3 STAT1-luciferase reporter, IFN-gamma, luminescence. inhibition, % at 5.5 µM. actives 0.35% (n = 200,000). AID 920, 2007;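 active means inhibition above a set limit, the mean inhibition across all tested compounds plus 3 SD, cut at about 34% in these data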;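 further: 0% = IFN-gamma with DMSO and 100% = IFN-gamma with 300 µM nifuroxazide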
STAT3 blocker = IL-6 driven STAT3 reporter inhibitors, primary screen, U3A cells, luciferase, luminescence, MLSCN library; IL-6 STAT3-luciferase reporter; host cell line lacks STAT1; inhibition, % at 5.5 µM; actives 0.89% (n = 190,000); AID 862, 2007;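 active means inhibition above the mean inhibition across all screened compounds plus 3 SD, cut at about 44% in these data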;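 further: 0% = DMSO only wells and 100% = 100 µM nifuroxazide control wells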
APP 5'UTR act = activators of APP 5'UTR luciferase reporter, primary screen, SH-SY5Y cells | actives 1% (n = 190,000) | SH-SY5Y APP 5'UTR luciferase reporter, luminescence; zero percent = DMSO vehicle wells | AID 1276, 2008 | activation, % at 2 µM;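 active means activation above a set limit, based on mean plus 3 SD of controls, cut at about 140% in these data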
* hit, by the source's call.

SMILES | STAT1 activator | STAT3 activator | NF-kB expr up | STAT1 blocker | STAT3 blocker | APP 5'UTR act
Cc1ccc(NC(=O)C(=O)NCc2ccccn2)cc1 | 134* | 99 | 2.4 | -38 | 4 | 27
COCCCNC(=O)COc1ccc(Br)cc1Cl | 139* | 104 | 2.2 | -44 | -2 | 17
O=C(c1ccc(F)cc1)N1CCN(c2ncccn2)CC1 | 112 | 100 | 0.95 | -12 | 0 | 7
Cc1ccc(SCc2cc(=O)[nH]c(Nc3nc(C)c4cccc(C)c4n3)n2)cc1 | 95 | 90 | 0.73 | 6 | 15 | 5
Cc1ccc(S(=O)(=O)Nc2ccnc3ccccc23)cc1 | 101 | 97 | 1.4 | -1 | 9 | 9
Cc1csc(Nc2ccccc2)n1 | 108 | 94 | 1.7 | -8 | 16 | 41
CCn1c(O)c(C=Nc2ccccc2)sc1=O | 130* | 100 | 1.6 | -34 | 6 | 20
Cc1cccc(/C(N)=N/OC(=O)c2ccc(Br)o2)c1 | 132* | 117 | 2.9 | -32 | -24 | 50
CCCCCC(=O)Nc1nc(C)c(-c2csc(Nc3cc(Cl)ccc3C)n2)s1 | 89 | 111 | 0.98 | 12 | -5 | 7
NC(=O)c1ccccc1NC(=O)/C=C/c1ccccc1 | 129* | 98 | 3.6* | -32 | -3 | 104
O=C(NCCC1=CCCCC1)c1ccc(CN2CCOCC2)cc1 | 134* | 106 | 2.6 | -37 | -5 | 102
CC1Cc2cc(/C(O)=C3/C(=O)C(=O)N(CCCn4ccnc4)C3c3ccco3)ccc2O1 (configuration not stated) | 132* | 97 | 0.75 | -35 | 8 | 91
NC(=O)c1c(NC(=O)c2ccccc2)sc2c1CCc1ccccc1-2 | 140* | 101 | 4.1* | -43 | 6 | 17
O=S(=O)(c1cccc2cccnc12)N1CCN(Cc2ccccc2)CC1 | 102 | 106 | 0.98 | -5 | 0 | -10
COC(=O)c1cc(Cl)c(NC(=O)/C=C/c2ccc(Cl)cc2)cc1OC | 102 | 97 | 0.95 | -2 | 10 | 10
O=C(CCSCc1cccc(Cl)c1)NCCc1ccc(Cl)cc1 | 91 | 109 | 0.94 | 10 | -11 | -6
c1ccc(-n2cnc3cc(NCc4ccco4)ccc32)cc1 | 147* | 108 | 1.5 | -53 | -7 | 86
COCC(=O)NNC(=O)c1ccccc1OC | 99 | 135* | 1 | 2 | -38 | 6
COc1ccccc1NC(=S)N1CCn2cccc2C1c1cccnc1 (configuration not stated) | 104 | 98 | 1.1 | -5 | 10 | -13
COC(c1ccccc1)c1nnc(CCC(=O)N(C)C(C2CC2)C2CC2)o1 (configuration not stated) | 131* | 117 | 2.6 | -35 | -19 | 44
COc1ccc(NC(=O)Nc2cccs2)cc1Cl | 130* | 98 | 1.6 | -34 | 13 | 75
CCOc1ccc(NC(=O)c2ccco2)cc1 | 106 | 81 | 3.9* | -6 | 26 | 120
Cn1c(=O)c2c(nc(NCC3CCCO3)n2Cc2cccc(Br)c2)n(C)c1=O (configuration not stated) | 100 | 107 | 0.71 | 0 | -5 | 0
Cc1ccc2oc(-c3ccco3)cc(=O)c2c1 | 138* | 91 | 2.5 | -41 | 16 | 61
CCOc1ccc(NS(=O)(=O)c2ccc(NC(=O)[C@@H]3CCCC[C@@H]3C(=O)O)cc2)cc1 | 98 | 98 | 1 | 2 | 4 | 15
SMILES | STAT1 activator | STAT3 activator | NF-kB expr up | STAT1 blocker | STAT3 blocker | APP 5'UTR act
Cc1ccccc1[C@@H]1C(C#N)=C(N)S[C@H]1C(=O)c1ccccc1 | 90 | 93 | 0.95 | 11 | 15 | 11
Cc1cc(C)n2nc(C(=O)Nc3ccc4c(c3)CCC4)nc2n1 | 117 | 91 | 2.4 | -18 | 16 | 37
O=c1c2ccccc2ncn1CCCOc1ccccc1[N+](=O)[O-] | 129* | 101 | 2.1 | -32 | -1 | 91
CCN(Cc1ccccc1)c1ccc(/C=N/N2CCOCC2)cc1 | 113 | 107 | 1.6 | -14 | -6 | -14
N#Cc1ccc(NC(=S)NCCN2CCOCC2)cc1 | 102 | 101 | 1.1 | -5 | 2 | 13
CCOC(=O)c1c(C)[nH]c(C(=O)COC(=O)[C@H](C)NC(=O)c2ccccc2Cl)c1C | 107 | 96 | 1.6 | -8 | 9 | 36
Cc1ccc(NC(=O)N/C=C/c2ccco2)c(C)c1 | 101 | 107 | 5.2* | -1 | -3 | -6

Source: PubChem BioAssay
